# Compound activity (PubChem)
# Only a selection was taken, and hits are over-represented in it overall.
# PGC1a acetyl up: raises PGC1a acetylation signal in U2OS cells; U2OS PGC1a acetylation AlphaScreen, overnight; activation, % at 15.6 µM; hit rate 0.21% among 350,000;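 active means every replicate reaching activation of at least 50%, whatever the mean replicate activation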;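 further: hits raise the AlphaScreen acetylation signal above neutral controls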
#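 System: flag-PGC1a/GCN5 U2OS cells / Input: 7000 cells/well / Compound: single test concentration per compound / Incubation: overnight compound treatment, 37 °C / Technique: AlphaScreen on lysates with anti-acetyl-lysine antibody, acceptor and donor beads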
# The depositor's hits bear a star.
SMILES,PGC1a acetyl up
Cc1c(Nc2cc(Cl)c3nonc3c2[N+](=O)[O-])c(=O)n(-c2ccccc2)n1C,-40
CC(=O)Nc1cccc(-c2ccnc3c2CC(C)(C(=O)Nc2ccc4c(c2)OCO4)O3)c1 (stereo not drawn),70*
COc1cc(CN2C[C@@H]3N[C@H](C2)C3c2ccc(/C=C/c3ccccc3)cc2)cc(OC)c1 (stereo partly drawn),89*
COC(=O)[C@@]1(Cc2ccccc2CN=[N+]=[N-])N=C(c2ccc(OCCCO)cc2)O[C@H]1c1ccccc1,66*
CCCC(=O)Nc1ccc(C(=O)N/N=C/c2cccnc2)cc1,69*
CO[C@H]1CN(C)C(=O)c2ccc(NC(=O)Nc3ccccc3F)cc2OC[C@@H](C)NC[C@@H]1C,-49
COc1ccccc1C#Cc1ccc2c(c1)O[C@@H](CN(C)Cc1cccnc1)[C@H](C)CN([C@@H](C)CO)S2(=O)=O,-44
CC1=CC(C)(C)N2C(=O)C3(SCC(=O)N3c3ccc(F)cc3)c3cc(C)cc1c32 (stereo not drawn),93*
COc1ccccc1CN1CCCC(C(=O)N(C)Cc2ccccc2)C1 (stereo not drawn),-45
N#C/C(=C/c1ccc(OCc2ccc(C(=O)O)cc2)c(Br)c1)c1cccc(F)c1,-96
Cn1c(CCN2CCCCC2)nc2cc(NS(=O)(=O)c3ccccc3)ccc21,64*
COc1ccc(-n2c(C)c([N+](=O)[O-])c3ccc(O)c(CN(C)C)c32)cc1,-37
CC1(C)CC2(CCO1)OC(=O)CC2C(=O)Nc1cccc2ccccc12 (stereo not drawn),72*
O=C1CSC(=Nc2ccc(Cl)cc2)N1Cc1ccco1,-47
COc1cc(-c2cnc3c(NC=O)cc(-c4ccccc4)cn23)cc(OC)c1OC,105*
OCC1(Cc2ccc(F)cc2F)CCCN(Cc2ccc(Cl)cc2)C1 (stereo not drawn),-46
CCNC(=S)NNC(=O)c1csc2ccccc12,-59
CC1CCCN(C(=O)Cc2ccc(F)cc2)C1 (stereo not drawn),-75
COc1ccc(NC(=O)C2(C)Cc3c(-c4cccc(NC(C)=O)c4)ccnc3O2)cn1 (stereo not drawn),58*
COc1ccccc1CN1C[C@@H]2N[C@H](C1)C2c1ccc(-c2ccccc2OC)cc1 (stereo partly drawn),70*
COc1ccc(CN(Cc2cccn2C)S(=O)(=O)c2ccccc2)cc1,-74
CC(NC(=O)Nc1cccnc1)(C(F)(F)F)C(F)(F)F,62*
CCOC(=O)c1ccc(NC(=O)CCS(=O)(=O)c2ccc(Br)s2)cc1,50*
CC(=O)c1c(COC(=O)c2ccccc2)nc2ccccc2[n+]1[O-],-55
Cc1[nH]c(=O)[nH]c(=O)c1S(=O)(=O)Nc1ccc(F)c(Cl)c1,-47
SMILES,PGC1a acetyl up
CC(C)CC(OC(=O)c1cccs1)C(=O)NCc1ccco1 (stereo not drawn),86*
CCC(C)(C)n1nnnc1CN(Cc1ccc(Cl)cc1)Cc1ccco1,82*
CCC(=O)N1C[C@H](C)[C@@H](OC)CN(C)C(=O)c2cc(NC(=O)Nc3cccc(F)c3)ccc2OC[C@H]1C,-55
C[C@@H]1CN([C@@H](C)CO)C(=O)c2cc(NC(=O)Nc3cccc4ccccc34)ccc2O[C@@H](C)CCCCO[C@H]1CN(C)C(=O)NC1CCCCC1,-42
CC(=O)NC(c1cccc(F)c1)c1nc(-c2cccc(C(C)C)c2)cs1 (stereo not drawn),-100
COc1ccc2sc(C)[n+](C)c2c1,-55
COc1ccc(S(=O)(=O)N(C)C[C@H]2Oc3cc(C4=CCCC4)ccc3S(=O)(=O)N([C@H](C)CO)C[C@@H]2C)cc1,-51
Cc1noc(/C=C/N(C)C)c1S(=O)(=O)N(C)CC(=O)NC1CCCCC1,-43
CCCS(=O)(=O)c1nnnn1-c1cccc(OC)c1,73*
CN(C)CCNc1oc(COc2ccc(-c3ccccc3)cc2)nc1C#N,-58
CC(C)CCCCCCCCCCCCC(=O)NCC(=O)NC1C(O)C(O)C(Nc2ncnc3nc[nH]c23)OC1C(O)CO (stereo not drawn),-96
CC(/C=N/N1CCN(Cc2ccccc2)CC1)=C\c1ccccc1,-44
CCc1nc(SCC(=O)N2c3ccccc3Sc3ccccc32)c2ccccc2n1,-43
COC(=O)c1ccc2[nH]c3cccc(/C(=C/c4ccccc4)c4ccccc4)c3c2c1,61*
CCC(=O)N(C)C[C@@H]1Oc2cc(C#Cc3cccnc3)ccc2S(=O)(=O)N([C@H](C)CO)C[C@H]1C,-29
OC(c1cc(C(F)(F)F)nc2c(C(F)(F)F)cccc12)C1CCCCN1 (stereo not drawn),78*
COC(=O)/C=C/c1cnc2ccccc2c1,-43
COc1cccc(-c2ccc(C3[C@@H]4CN(C(=O)C5CC5)C[C@H]3N4)cc2)c1 (stereo partly drawn),57*
O=C(C[C@H]1CC[C@@H](NC(=O)c2ccccc2)[C@H](CO)O1)Nc1ccc(-c2ccccc2)cc1,-44
Cc1cc(N)c2cc(NC(=O)/C=C/c3ccccc3Cl)ccc2n1,-80
CCOC(=O)C1(Cc2cccc(F)c2)CCN(Cc2c(C)nn(CC)c2C)CC1,-48
NS(=O)(=O)c1cccc(NC(=O)CSc2ccccn2)c1,-48
O=C(NCc1cccnc1)/C(=C\c1ccc(-c2cccc(Cl)c2)o1)S(=O)(=O)c1ccccc1,76*
Cc1cccc(NS(=O)(=O)c2ccc(NC(=O)CN(c3cc([N+](=O)[O-])ccc3C)S(C)(=O)=O)cc2)c1,378*
O=C1C(Nc2ccccc2)=C/C(=N/S(=O)(=O)c2cccs2)c2ccccc21,-59
SMILES,PGC1a acetyl up
O=C1CCCC(O)=C1N=Nc1ccc2c(c1)OCO2,-47
CCCCN(C(=O)CCC(=O)Nc1cc(C)on1)C(C(=O)NC1CCCC1)c1ccc(OC)cc1 (stereo not drawn),-46
Cc1ccc(CNC(=O)C2CC(c3ccc([N+](=O)[O-])cc3)=NO2)cc1 (stereo not drawn),78*
COC(=O)COc1c(/C=C\c2nc(O)c([N+](=O)[O-])c(=O)[nH]2)cccc1OC,-55
O=C(C[C@@H]1C=C[C@@H](NC(=O)Nc2ccc(C(F)(F)F)cc2)[C@H](CO)O1)NCc1ccccn1,-43
C[C@@H]1CN([C@H](C)CO)C(=O)c2cc(NC(=O)Cc3ccccc3)ccc2O[C@@H]1CN(C)Cc1ccncc1,-49
CC1CCCCC12NC(=O)N(CC(=O)NCc1ccc3c(c1)OCO3)C2=O (stereo not drawn),-46
Cc1cc(/C=C2\C(=N)N3N=C(C(C)C)SC3=NC2=O)c(C)n1Cc1ccccc1,-49
C[C@@H]1CN([C@@H](C)CO)C(=O)c2cc(/C=C/c3ccccc3)cnc2O[C@@H]1CN(C)Cc1cccnc1,-46
COc1ccc2c(-c3ccccc3)cc(=O)[nH]c2c1,-42
CC1(C)CC(=O)C=C(NCc2ccco2)C1,-40
CCN(CC)S(=O)(=O)c1ccc(C(=O)Nc2cc(S(=O)(=O)N3CCOCC3)ccc2O)cc1,-46
CCCNC(=O)[C@H]1[C@H](CO)[C@H]2Cn3c(ccc(-c4ccccc4)c3=O)[C@H]2N1C(=O)C1CC1,-41
C[C@H]1CCCCO[C@H](CN(C)C(=O)Nc2cccc3ccccc23)[C@@H](C)CN([C@@H](C)CO)C(=O)c2cc(N(C)C)ccc2O1,65*
CCCNC(=O)Nc1ccc2c(c1)C(=O)N(C)C[C@H](OC)[C@H](C)CN(CC1CCCC1)[C@@H](C)CO2,-44
C/C(=N/NC(=O)CNC(=O)c1ccccn1)c1ccc([N+](=O)[O-])cc1,-44
Cc1ccc(Cn2ncc(Cl)c(Cl)c2=O)cc1,112*
CCN(CC)c1ccc(NC(=O)c2cc(OC)cc(OC)c2)c(C)c1,99*
Cc1noc(C)c1NC(=O)N(C)C[C@H]1Oc2c(NC(=O)c3nc4ccccc4s3)cccc2C(=O)N([C@H](C)CO)C[C@H]1C,-54
Cc1ccc(C(=O)N2CCN(c3ccc(NC(=S)NC(=O)c4cccs4)cc3)CC2)cc1,53*
COc1ccccc1-c1ccc([C@@H]2[C@@H](CO)N(C(C)=O)C23CN(C(C)=O)C3)cc1,-55
